Laboratory results from publication PMC3954597 (Biochemistry, 2014).

What was measured:
Format in all cases: biochemical
[1] = molecular target: T1, PTP-PEST (Homo sapiens, UniProt Q05209); assay: PTP assay with pY peptide substrates, PTP-PEST; conditions: for Km / kcat / kcat/KM x10^6: catalytic domain, 100 mM HEPES pH 7.4, monitored at 282 nm
T1 sequence (Q05209 5-300): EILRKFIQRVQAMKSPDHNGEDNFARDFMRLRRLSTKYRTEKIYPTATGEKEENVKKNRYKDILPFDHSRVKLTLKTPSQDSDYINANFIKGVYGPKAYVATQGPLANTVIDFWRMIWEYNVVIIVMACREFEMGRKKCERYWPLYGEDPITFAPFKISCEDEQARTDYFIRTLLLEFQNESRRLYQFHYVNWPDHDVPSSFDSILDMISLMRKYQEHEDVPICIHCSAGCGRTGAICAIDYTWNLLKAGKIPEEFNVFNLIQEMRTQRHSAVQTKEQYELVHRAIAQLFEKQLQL

[2] = molecular target: T2, PTP1B (Homo sapiens, UniProt P18031); assay: PTP assay, wild-type PTP1B; conditions: for kcat/KM x10^6: WT catalytic domain aa 1–321, 100 mM HEPES pH 7.4, monitored at 282 nm
T2 sequence (P18031 1-321): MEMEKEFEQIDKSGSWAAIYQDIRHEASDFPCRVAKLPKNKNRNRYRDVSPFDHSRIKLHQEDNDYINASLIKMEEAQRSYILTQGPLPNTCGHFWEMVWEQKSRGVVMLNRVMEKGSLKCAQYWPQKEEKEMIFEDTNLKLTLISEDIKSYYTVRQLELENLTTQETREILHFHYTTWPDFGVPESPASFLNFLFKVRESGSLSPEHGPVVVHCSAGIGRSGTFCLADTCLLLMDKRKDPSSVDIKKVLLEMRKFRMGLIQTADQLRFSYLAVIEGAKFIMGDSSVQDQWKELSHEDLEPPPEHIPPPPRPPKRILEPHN
Method in brief: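 E. coli-expressed catalytic domains were used: wild-type, R24M or R47E PTP1B (aa 1–321), and SHP-1 (aa 205–595). Reactions started with PTP (0.5–20000 nM final) and dephosphorylation was monitored continuously at 282 nm. kcat, KM and kcat/KM came from initial-rate fits (Michaelis–Menten, or V = kcat[E][S]/KM when KM >> [S]) or from fits of progress curves.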

[3] = molecular target: T3, PTPRO (Homo sapiens, UniProt Q16827); assay: PTP assay, PTPRO; conditions: for Km / kcat / kcat/KM x10^6: catalytic domain, 100 mM HEPES pH 7.4, monitored at 282 nm
T3 sequence (Q16827 938-1195 limits assumed): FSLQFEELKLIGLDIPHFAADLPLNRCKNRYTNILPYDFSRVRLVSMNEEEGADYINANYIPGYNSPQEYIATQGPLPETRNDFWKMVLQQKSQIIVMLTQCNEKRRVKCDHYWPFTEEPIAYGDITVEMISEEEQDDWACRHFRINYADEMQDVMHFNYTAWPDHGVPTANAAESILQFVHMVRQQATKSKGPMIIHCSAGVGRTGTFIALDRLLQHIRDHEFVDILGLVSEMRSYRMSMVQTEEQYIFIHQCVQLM

[4] = molecular target: PTPRB (Homo sapiens, UniProt P23467); assay: PTP assay, PTPRB; conditions: for Km / kcat / kcat/KM x10^6: catalytic domain, 100 mM HEPES pH 7.4, monitored at 282 nm
[5] = molecular target: T4, PTPH1 (Homo sapiens, UniProt P26045); assay: PTP assay, PTPH1; conditions: for Km / kcat / kcat/KM x10^6: catalytic domain, 100 mM HEPES pH 7.4, monitored at 282 nm
T4 sequence (P26045 628-909): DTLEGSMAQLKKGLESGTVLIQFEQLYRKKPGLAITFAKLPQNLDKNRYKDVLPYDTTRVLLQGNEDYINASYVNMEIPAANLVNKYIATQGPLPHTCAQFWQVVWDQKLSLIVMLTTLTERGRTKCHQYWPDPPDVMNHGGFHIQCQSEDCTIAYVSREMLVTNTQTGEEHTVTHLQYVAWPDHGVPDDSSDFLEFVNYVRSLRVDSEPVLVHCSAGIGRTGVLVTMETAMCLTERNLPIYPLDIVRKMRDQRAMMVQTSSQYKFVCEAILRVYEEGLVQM

[6] = molecular target: T5, PTPD2 (Homo sapiens, UniProt Q15678); assay: PTP assay, PTPD2; conditions: for Km / kcat / kcat/KM x10^6: catalytic domain, 100 mM HEPES pH 7.4, monitored at 282 nm
T5 sequence (Q15678 876-1187): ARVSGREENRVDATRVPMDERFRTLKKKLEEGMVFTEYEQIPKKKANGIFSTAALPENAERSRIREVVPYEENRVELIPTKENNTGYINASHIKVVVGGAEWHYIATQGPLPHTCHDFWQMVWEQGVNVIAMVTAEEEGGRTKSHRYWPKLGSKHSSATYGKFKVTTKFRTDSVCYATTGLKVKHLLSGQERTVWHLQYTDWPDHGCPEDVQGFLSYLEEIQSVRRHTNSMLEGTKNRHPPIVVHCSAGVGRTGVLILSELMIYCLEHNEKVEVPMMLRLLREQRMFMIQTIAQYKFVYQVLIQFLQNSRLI
Method in brief: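 His-tagged catalytic domains were made in E. coli: PTPD2 aa 876–1187 and PTPRC aa 620–1236 with N-terminal tags, PTPD1 aa 875–1174 and SHP-2 aa 199–593 with C-terminal tags. Enzyme was added at 0.5–20000 nM final. A282 (Δε 1102 M−1 cm−1) was followed. Constants came from Michaelis–Menten fits of initial rates (<60 s), or from fits of progress curves run to substrate depletion.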

[7] = molecular target: PTPRA (Homo sapiens, UniProt P18433); assay: PTP assay, PTPRA
Method in brief: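 His-tagged PTPRA catalytic domain (aa 224–802), expressed in E. coli. Dephosphorylation was followed continuously at 282 nm (Δε = 1102 M−1 cm−1). Initial rates were fitted to Michaelis-Menten or V = kcat[E][S]/KM, or full progress curves were fitted to depletion.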

[8] = molecular target: T6, HePTP (Homo sapiens, UniProt P35236); assay: PTP assay, HePTP
T6 sequence (P35236 43-356): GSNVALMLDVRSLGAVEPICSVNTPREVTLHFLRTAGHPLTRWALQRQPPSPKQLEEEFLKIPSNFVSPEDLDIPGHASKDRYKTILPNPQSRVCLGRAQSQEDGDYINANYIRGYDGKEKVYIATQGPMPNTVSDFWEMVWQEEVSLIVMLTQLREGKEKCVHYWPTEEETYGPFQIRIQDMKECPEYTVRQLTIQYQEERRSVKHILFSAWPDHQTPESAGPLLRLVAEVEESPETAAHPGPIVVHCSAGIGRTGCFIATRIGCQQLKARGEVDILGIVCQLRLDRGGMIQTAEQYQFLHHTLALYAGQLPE

[9] = kcat/KM of neutral peptide over basic Ac-YRKRFpYRYKF-NH2
[10] = catalytic domain, 100 mM HEPES pH 7.4, monitored at 282 nm
[11] = kcat/KM of acidic peptide over basic Ac-YRKRFpYRYKF-NH2
[12] = kcat/KM of acidic peptide over neutral Ac-SASASpYSASA-NH2

PTPRB, sequence (P23467 1686-1971): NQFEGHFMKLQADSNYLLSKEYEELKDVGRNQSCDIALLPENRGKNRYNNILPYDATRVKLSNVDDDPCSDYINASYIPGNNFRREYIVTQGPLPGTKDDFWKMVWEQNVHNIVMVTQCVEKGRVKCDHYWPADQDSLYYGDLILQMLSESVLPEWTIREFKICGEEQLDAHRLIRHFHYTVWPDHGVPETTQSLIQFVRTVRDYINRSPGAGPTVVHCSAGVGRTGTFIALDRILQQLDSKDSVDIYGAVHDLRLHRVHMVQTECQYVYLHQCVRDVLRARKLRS

With Ac-SASASpYSASA-NH2 the Km [1] was 800 ± 10 µM, the kcat [1] was 160 ± 2 s⁻¹ and the “kcat/KM x10^6” value [1] was 0.20 x10^6 M^−1 s^−1. The “kcat/KM x 10^7” value ([2]; WT PTP1B aa 1–321, pH 7.4) was 0.23 x 10^7 M^−1 s^−1, the “kcat/KM x10^6” value [2] was 2.3 x10^6 M^−1 s^−1 and the “Neutral/Basic ratio of kcat/KM values” [2, 9] was 61. For the same substance, the Km [3] was 250 ± 10 µM, the kcat [3] was 240 ± 8 s⁻¹ and the “kcat/KM x10^6” value [3] was 0.94 x10^6 M^−1 s^−1. The “Neutral/Basic ratio of kcat/KM values” [3, 9] was 18, the Km [4] was 26 ± 1 µM and the kcat [4] was 56 ± 2 s⁻¹. The “kcat/KM x10^6” value [4] was 2.2 x10^6 M^−1 s^−1, the “Neutral/Basic ratio of kcat/KM values” [4, 9] was 77 and the Km [5] was 5.8 ± 0.7 µM. The kcat [5] was 2.5 ± 0.2 s⁻¹, the “kcat/KM x10^6” value [5] was 0.44 x10^6 M^−1 s^−1 and the Km [6] was 9.4 ± 0.4 µM. The kcat [6] was 0.12 ± 0.006 s⁻¹, the “kcat/KM x10^6” value [6] was 0.013 x10^6 M^−1 s^−1 and the “Neutral/Basic ratio of kcat/KM values” [6, 9] was 160. The “kcat/KM x10^6” value [7, 10] was 0.023 x10^6 M^−1 s^−1, the “Neutral/Basic ratio of kcat/KM values” [7, 9] was 0.5 and the “kcat/KM x10^6” value [8, 10] was 0.0006 x10^6 M^−1 s^−1.
In the case of Ac-YDEDFpYDYEF-NH2, the Km [1] is reported as 2.2 ± 0.5 µM, the kcat [1] is reported as 470 ± 10 s⁻¹ and the “kcat/KM x10^6” value [1] is reported as 220 x10^6 M^−1 s^−1. The “Acidic/Basic ratio of kcat/KM values” [1, 11] was 150000, the “Acidic/Neutral ratio of kcat/KM values” [1, 12] was 1100 and the “kcat/KM x10^6” value [2] was 55 x10^6 M^−1 s^−1. The “Acidic/Basic ratio of kcat/KM values” [2, 11] was 1500, the “Acidic/Neutral ratio of kcat/KM values” [2, 12] was 24 and the Km [3] was 5.7 ± 0.8 µM. The kcat [3] was 200 ± 10 s⁻¹, the “kcat/KM x10^6” value [3] was 35 x10^6 M^−1 s^−1 and the “Acidic/Basic ratio of kcat/KM values” [3, 11] was 660. For the same substance, the “Acidic/Neutral ratio of kcat/KM values” [3, 12] was 37, the Km [4] was 1.8 ± 0.4 µM and the kcat [4] was 55 ± 2 s⁻¹. For the same substance, the “kcat/KM x10^6” value [4] was 31 x10^6 M^−1 s^−1, the “Acidic/Basic ratio of kcat/KM values” [4, 11] was 1100 and the “Acidic/Neutral ratio of kcat/KM values” [4, 12] was 14. The Km [5] was 0.28 ± 0.02 µM, the kcat [5] was 2.4 ± 0.06 s⁻¹ and the “kcat/KM x10^6” value [5] was 8.8 x10^6 M^−1 s^−1. For the same substance, the “Acidic/Basic ratio of kcat/KM values” [5, 11] was 2600, the “Acidic/Neutral ratio of kcat/KM values” [5, 12] was 20 and the Km [6] was 0.7 ± 0.09 µM. The kcat [6] was 0.073 ± 0.003 s⁻¹, the “kcat/KM x10^6” value [6] was 0.11 x10^6 M^−1 s^−1 and the “Acidic/Basic ratio of kcat/KM values” [6, 11] was 1300. The “Acidic/Neutral ratio of kcat/KM values” [6, 12] was 8, the Km [7, 10] was 260 ± 30 µM and the kcat [7, 10] was 19 ± 0.6 s⁻¹. For the same substance, the “kcat/KM x10^6” value [7, 10] was 0.075 x10^6 M^−1 s^−1, the “Acidic/Basic ratio of kcat/KM values” [7, 11] was 2 and the “Acidic/Neutral ratio of kcat/KM values” [7, 12] was 3. The Km [8, 10] was 280 ± 25 µM, the kcat [8, 10] was 7.0 ± 0.3 s⁻¹ and the “kcat/KM x10^6” value [8, 10] was 0.025 x10^6 M^−1 s^−1. For the same substance, the “Acidic/Basic ratio of kcat/KM values” [8, 11] was 2500 and the “Acidic/Neutral ratio of kcat/KM values” [8, 12] was 42.
In the case of Ac-YRKRFpYRYKF-NH2, the “kcat/KM x10^6” value [1] is reported as 0.0015 x10^6 M^−1 s^−1, the “kcat/KM x10^6” value [2] is reported as 0.037 x10^6 M^−1 s^−1 and the “kcat/KM x10^6” value [3] is reported as 0.053 x10^6 M^−1 s^−1. For the same substance, the “kcat/KM x10^6” value [4] was 0.028 x10^6 M^−1 s^−1, the “kcat/KM x10^6” value [5] was 0.0033 x10^6 M^−1 s^−1 and the “kcat/KM x10^6” value [6] was 0.000082 x10^6 M^−1 s^−1. The “kcat/KM x10^6” value [7, 10] was 0.045 x10^6 M^−1 s^−1 and the “kcat/KM x10^6” value [8, 10] was 0.000010 x10^6 M^−1 s^−1.
